The source of these data is ChEMBL document CHEMBL4610112, “Novel Pyrrolopyridone Bromodomain and Extra-Terminal Motif (BET) Inhibitors Effective in Endocrine-Resistant ER+ Breast Cancer with Acquired Resistance to Fulvestrant and Palbociclib” (J Med Chem, 2020).

In series [1] the test system is MCF7:CFR. In words: Down regulation of n-MYC gene expression in fulvestrant-resistant human MCF7:CFR cells at 100 nM measured after 24 hrs. It counts as functional, cell-based. A digest of the protocol: (§1)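 MCF-7:CFR cells exposed to compound at 100 nM, with DMSO (0.01%) as control, for 24 h. RNA extracted and analysed by RNA-seq. Values are log2-fold changes in gene expression against the vehicle control.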

Series [2] has as its system MCF7:CFR. In words: Down regulation of cyclin-D gene expression in fulvestrant-resistant human MCF7:CFR cells at 100 nM measured after 24 hrs. The format is functional, cell-based. A digest of the protocol: as §1
For series [3], the system named is MCF7:CFR. In words: Growth inhibition of fulvestrant-resistant human MCF7:CFR cells at < 300 nM treated for 3 hrs followed by compound washout and measured after 5 days by Hoechst 33342 dye based imaging analysis. The format is functional, cell-based.
Series [4] is described as follows: Growth inhibition of fulvestrant-resistant human MCF7:CFR cells measured after 5 days by Hoechst 33342 dye based imaging analysis. The format is functional, cell-based. The conditions noted are these: 120 h. The essentials:
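MCF-7:CFR cells kept 2 days in phenol red-free RPMI 1640 with 10% charcoal–dextran FBS, then seeded at 2000 cells/well. Single treatment at 0.1 nM–10 μM (0.1% DMSO final) for 5 days. Nuclei stained with Hoechst 33342 and counted by imaging. Survival normalized to DMSO (100%) and JQ1 3 μM (0%). Mean ± SEM from at least two passages, triplicates in each.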

Series [5] relates to MCF7:CFR. As to the kind of experiment: Down regulation of c-MYC gene expression in fulvestrant-resistant human MCF7:CFR cells at 100 nM measured after 24 hrs. It counts as functional, cell-based. A digest of the protocol:
as §1

In series [6] the test system is MCF7:CFR. In words: Up regulation of CDKN1B gene expression in fulvestrant-resistant human MCF7:CFR cells at 100 nM measured after 24 hrs. It counts as functional, cell-based. A digest of the protocol:
as §1

Series [7] has as its system MCF7:CFR. As to the kind of experiment: Growth inhibition of fulvestrant-resistant human MCF7:CFR 3D spheroid cells at 100 nM supplemented with fresh medium containing compound every 2 to 3 days for 9 days by celltitre-glo assay relative to control. It counts as functional. A digest of the protocol:
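MCF-7:CFR cells seeded at 1000 cells/well in ultralow-attachment round-bottom plates and grown 24 h untreated as spheroids. Half the medium then replaced with 2× treatment medium, repeated every 2–3 days. Viability read by CellTiter-Glo 3D luminescence at day 9 and normalized to blank (medium plus reagent).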

Series [8] can be described thus: Protein binding in plasma (unknown origin). The format is ADME, cell-free. The following applies: human. A digest of the protocol: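 Protein binding reported as percent bound, ketoconazole as reference compound. Run by a contract lab.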
The target in series [9] is T1, Bromodomain-containing protein 4 (Homo sapiens, UniProt O60885). As to the kind of experiment: Displacement of APC-labeled biotinylated-avidin from Euphorium-chelated recombinant human BRD4 bromodomain 1 expressed in Escherichia coli preincubated for 15 mins followed by APC-labeled biotinylated-avidin addition and measured after 1 hr under dark condition by TR-FRET assay. A general note: TR-FRET usually uses a lanthanide donor and a delayed reading to cut background.

Series [10] addresses T1, Bromodomain-containing protein 4. As to the kind of experiment: Displacement of APC-labeled biotinylated-avidin from Euphorium-chelated recombinant human BRD4 bromodomain 2 expressed in Escherichia coli preincubated for 15 mins followed by APC-labeled biotinylated-avidin addition and measured after 1 hr under dark condition by TR-FRET assay.
A further series has as its target CYP2A6 (Homo sapiens, UniProt P11509). As to the kind of experiment: Inhibition of human CYP2A6 at 10 uM. It counts as ADME.
The target of a further series is CYP3A4 (Homo sapiens, UniProt P08684). In words: Inhibition of human CYP3A4 at 10 uM. The format is ADME.

Calls of active or inactive are those of the source. The rule behind the calls is not given here.

Sequence of CYP2A6 (P11509 whole entry): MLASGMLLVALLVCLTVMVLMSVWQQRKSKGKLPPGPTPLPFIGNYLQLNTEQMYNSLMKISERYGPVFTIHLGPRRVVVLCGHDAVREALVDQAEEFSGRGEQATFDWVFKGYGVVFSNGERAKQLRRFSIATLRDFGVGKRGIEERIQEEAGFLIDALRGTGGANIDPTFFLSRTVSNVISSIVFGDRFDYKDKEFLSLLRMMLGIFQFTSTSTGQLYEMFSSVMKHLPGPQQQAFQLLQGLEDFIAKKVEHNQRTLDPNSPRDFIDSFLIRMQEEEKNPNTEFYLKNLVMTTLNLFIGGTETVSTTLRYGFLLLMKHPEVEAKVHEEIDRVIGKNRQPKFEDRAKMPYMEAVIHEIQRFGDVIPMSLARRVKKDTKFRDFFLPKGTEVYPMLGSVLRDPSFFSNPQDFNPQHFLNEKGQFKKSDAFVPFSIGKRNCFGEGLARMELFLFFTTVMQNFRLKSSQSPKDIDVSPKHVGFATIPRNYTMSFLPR
Sequence of CYP3A4 (P08684 whole entry): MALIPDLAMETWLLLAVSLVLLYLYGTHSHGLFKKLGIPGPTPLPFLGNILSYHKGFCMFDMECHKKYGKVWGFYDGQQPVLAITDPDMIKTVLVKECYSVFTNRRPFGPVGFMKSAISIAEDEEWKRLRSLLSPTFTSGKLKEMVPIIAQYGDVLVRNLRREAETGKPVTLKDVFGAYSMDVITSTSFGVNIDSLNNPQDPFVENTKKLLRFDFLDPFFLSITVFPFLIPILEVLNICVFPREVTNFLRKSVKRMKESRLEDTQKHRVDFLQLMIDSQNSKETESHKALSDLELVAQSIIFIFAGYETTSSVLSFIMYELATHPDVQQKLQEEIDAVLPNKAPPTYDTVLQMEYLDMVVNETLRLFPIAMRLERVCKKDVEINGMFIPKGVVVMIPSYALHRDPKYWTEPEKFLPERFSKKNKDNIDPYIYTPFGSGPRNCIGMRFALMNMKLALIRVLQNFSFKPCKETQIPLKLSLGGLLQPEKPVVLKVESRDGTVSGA

As to `Cc1sc2c(c1C)C(c1ccc(Cl)cc1)=N[C@@H](CC(=O)OC(C)(C)C)c1nnc(C)n1-2`, the result with MCF7:CFR [1], in the series on MCF7:CFR [2], with MCF7:CFR [5] and with MCF7:CFR [6] was Active. In the series with MCF7:CFR [3], the “growth inhibition (GI)” value is “inactive”. Besides, the IC50 – broadly, the midpoint of a concentration-inhibition curve – in [4] is 90 nM. Further, the “growth inhibition (GI)” value in the series on MCF7:CFR [7] was “Active”.
In the case of `CC(=O)N1CCN(c2ccc(OCC3COC(Cn4ccnc4)(c4ccc(Cl)cc4Cl)O3)cc2)CC1` (stereo not drawn) [KETOCONAZOLE], the PPB in series [8] amounted to 98.35%.
Turning to `Cn1cc(-c2cc(C(C)(C)O)c3ccn(C(C)(c4ccccn4)c4ccccn4)c3c2)c2cc[nH]c(=O)c21`, the IC50 in [9] is 39.6 nM; in series [10] it was 220 nM; in series [4] it was 20 nM.
As for `O=c1ccc2ccccc2o1` [COUMARIN], 10 µM produced 98.2% inhibition against CYP2A6.
As to `Cc1ncc2n1-c1ccc(Cl)cc1C(c1ccccc1F)=NC2` [MIDAZOLAM], at CYP3A4, the inhibition (in general, how much of the control response was suppressed) at 10 µM came to 99.5%.
